The values below come from PMC9273292 (Journal of Ethnopharmacology, 2022).

As a reminder, the CC50 is the concentration at which the toxic effect on the cells reaches its halfway point. A lower CC50 goes with greater toxicity to the cells. By pIC50 is commonly meant the negative decadic logarithm of the IC50, by convention in mol/L.

Series [1] has as its system HCoV-OC43. In words: Cytopathic effect. The note with it: 100 TCID50, 72 hpi, two-fold serial dilutions. It counts as cell-based, human coronavirus OC43. The procedure, abridged:
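Confluent cell monolayers are infected with 100 TCID50 HCoV-OC43 (titre by Reed-Muench) and given two-fold serial dilutions of test compound. At 72 hpi, CPE (lysis, rounding, vacuolization) is scored by phase-contrast microscopy; absence of CPE is taken as activity. Remdesivir is the positive control.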
In general terms: Damage to the host cells serves as the signal in cytopathic effect assays.

A short description of series [2]: CCK-8 cytotoxicity assay. The note with it: human, HRT-18 cells. It counts as cell-based. The procedure, abridged:
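Viability of HRT-18 cells is read by CCK-8 per the kit protocol. Cells are kept in RPMI 1640 with 10% FBS, sodium pyruvate, NEAA and 0.025M HEPES at 37 °C, 5% CO2. Run in triplicate. CC50 comes from a four-parameter log(inhibitor) vs response fit of mean values.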
(In general: Tetrazolium dyes change colour on reduction, which living cells bring about.)

The test system of series [3] is HCoV-OC43. The series can be described thus: Antibody-based EC50 assay. The note with it: CC50/EC50, HRT-18 cells. It counts as cell-based, human coronavirus OC43. The essentials: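 HRT-18 cells (RPMI 1640, 10% FBS, 37 °C, 5% CO2) infected with HCoV-OC43 and treated with test compound. Viral nucleocapsid is detected with an anti-OC43 nucleocapsid antibody. Run in triplicate. EC50 comes from a four-parameter log(inhibitor) vs response fit of mean values. SI = CC50/EC50.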

The test system of series [4] is HCoV-OC43. In words: Immunofluorescence analysis of HCoV-OC43 nucleocapsid in infected HRT-18 cells. It counts as cell-based, human coronavirus OC43. Conditions: 4 μM, 48 hpi.
In series [5] the test system is HCoV-OC43. In words: Transmission electron microscopy of infected HRT-18 cells. It counts as cell-based, human coronavirus OC43. The note with it: 4 μM, 48 hpi. The procedure, abridged:
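HRT-18 monolayers are inoculated with 100 TCID50 HCoV-OC43 for 2 h at 37 °C. Inoculum is then replaced by RPMI 1640 with 2% FBS containing test compound or DMSO. At 48 hpi, virus particles are examined by negative staining under transmission electron microscopy.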

The target in series [6] is recombinant SARS-CoV-2 PLpro (Severe acute respiratory syndrome coronavirus 2, UniProt P0DTD1). In words: PLpro inhibition assay. It counts as biochemical.
The target in series [7] is SARS-CoV-2 Nsp14N7 methyltransferase (Severe acute respiratory syndrome coronavirus 2, UniProt P0DTD1). The series can be described thus: Nsp14N7-MTase inhibition assay. It counts as biochemical.
For series [8], the system named is Mpro. Conditions: cited from earlier work.
Series [9] relates to Mpro. The note with it: SARS-CoV-2 model; ref Alhadrami et al., 2021; cited from earlier work.

Structures are written as SMILES. pIC50: −log10 of the molar value.

Consider `O=C1C[C@@H](c2ccc(O)c(O)c2)Oc2cc(O)cc(O)c21` [Compound 8, eriodictyol], for which, in series [1], the “inhibition of CPE caused by HCoV-OC43 infection” value (“inhibition of CPE caused” below) is reported as “showed antiviral activity”.

As to `O=C1C[C@@H](c2ccc(O)cc2)Oc2cc(O)cc(O)c21` [Compound 5, naringenin], the “inhibition of CPE caused” value in series [1] is “showed antiviral activity”.

As to `C=C(C)[C@@H]1CC[C@]2(C(=O)O)CC[C@]3(C)[C@H](CC[C@@H]4[C@@]5(C)CC[C@H](O)C(C)(C)[C@@H]5CC[C@]43C)[C@@H]12` [Compound 1, betulinic acid], the CC50 in [2] is 19.4 µM. In addition, the “inhibition of CPE caused” value in series [1] is on record as “showed antiviral activity”. Further, in [3], the “Selective index (SI)” value was 8.04. Besides, the “fluorescence signal of virus particles (HCoV-OC43 nucleocapsid)” value in series [4] is “substantially reduced the fluorescence signal of virus particles”. Besides, the “viral particles in infected cells under TEM” value in series [5] is reported as “no viral particles were detected”. The pIC50 in series [6] is 5.69; in [7], 5.95. For the same molecule, the “concentration inhibiting Mpro activity by competitive inhibition” value in series [8] was 10 µmol/L. Moreover, in series [9], the “concentration inhibiting Mpro activity” value was 14.55 µmol/L.

Consider `C[C@H]1[C@H](C)CC[C@]2(C)CC[C@]3(C)C(=CC[C@@H]4[C@@]5(C)CC[C@H](O)C(C)(C)[C@@H]5CC[C@]43C)[C@H]12` [Compound 2, α-amyrin], for which it took 24 µM to reach half-maximal cytotoxicity in series [2] (CC50). The “inhibition of CPE caused” value in series [1] is reported as “showed antiviral activity”. Also, the “Selective index (SI)” value in series [3] came out at 6.03.

As to `O=c1c(O)c(-c2ccc(O)c(O)c2)oc2cc(O)cc(O)c12` [Compound 11, quercetin], the CC50 in [2] was 34 µM. Besides, in series [1], the “inhibition of CPE caused” value is reported as “showed antiviral activity”. For the same molecule, the “Selective index (SI)” value in [3] was found to be 7.29.
